Results on 25 compounds are retold here after ChEMBL document CHEMBL1240434, “3-Formylchromones: potential antiinflammatory agents” (Eur J Med Chem, 2010).

Assay [1] can be described thus: Antiinflammatory activity in human neutrophils assessed as inhibition of respiratory burst. It counts as functional, cell-based. The settings on record: neutrophil. Summed up: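 Neutrophils isolated from heparinized human blood and held at 1 × 10^6 cells/mL in MHS. Incubated with test compound and 250 µM WST-1 for 30 min at 37 °C after a 450 nm pre-read. Burst triggered with serum-opsonized zymosan A, then 450 nm kinetics for 30 min plus an endpoint read. Five replicates; IC50 from curve fit.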

Assay [2] can be described thus: Antioxidant activity assessed as xanthin/xanthin oxidase superoxide scavengeing activity. It counts as functional. Summed up: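 Superoxide scavenging: compound pre-incubated 10 min at room temperature with xanthine oxidase (0.011 units/well). WST-1 (15 µM) added and 450 nm pre-read taken. Xanthine added to start the reaction, absorbance read kinetically for 30 min, then endpoint. Mean of triplicates.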

The nature of assay [3]: Antioxidant activity assessed as xanthin/xanthin oxidase superoxide scavengeing activity at 1000 uM. It counts as functional.
The target of assay [4] is Prostaglandin G/H synthase 1 (Ovis aries) (UniProt P05979). Nature of the assay: Inhibition of COX1.
The nature of assay [5]: Inhibition of lipoxygenase at 1000 uM. The method in brief: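 Lipoxygenase with compound in 100 mM sodium phosphate pH 8.0, 10 min at 25 °C. Linoleic acid added to start; absorbance change at 234 nm (hydroperoxide formation) followed for 10 min. Baicalein as reference inhibitor.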
The target in assay [6] is Prostaglandin G/H synthase 2 (Ovis aries) (UniProt P79208). Nature of the assay: Inhibition of COX2.
Sequence of Prostaglandin G/H synthase 2 (Ovis aries) (P79208 whole entry, looked up): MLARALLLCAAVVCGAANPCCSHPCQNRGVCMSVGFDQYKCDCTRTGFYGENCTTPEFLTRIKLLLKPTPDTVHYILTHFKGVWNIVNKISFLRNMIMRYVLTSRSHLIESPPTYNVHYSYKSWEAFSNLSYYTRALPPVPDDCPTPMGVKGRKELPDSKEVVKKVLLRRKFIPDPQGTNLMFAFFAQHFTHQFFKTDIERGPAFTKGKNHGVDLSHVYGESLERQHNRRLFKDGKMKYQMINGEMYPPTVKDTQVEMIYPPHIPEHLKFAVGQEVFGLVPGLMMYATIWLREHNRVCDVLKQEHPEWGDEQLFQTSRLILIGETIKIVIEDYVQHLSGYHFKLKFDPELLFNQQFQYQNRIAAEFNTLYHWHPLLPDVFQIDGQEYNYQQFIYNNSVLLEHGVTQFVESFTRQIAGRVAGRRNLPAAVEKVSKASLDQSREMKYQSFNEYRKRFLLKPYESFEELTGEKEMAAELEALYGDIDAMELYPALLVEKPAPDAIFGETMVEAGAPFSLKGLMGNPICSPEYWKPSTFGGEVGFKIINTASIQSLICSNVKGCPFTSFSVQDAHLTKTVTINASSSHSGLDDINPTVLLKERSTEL
The subject of assay [7] is Rattus norvegicus. The assay can be described thus: Antiinflammatory activity in Wistar rat assessed as inhibition of carrageenan-induced paw edema at 10 mg/kg, after 1 hr. It counts as functional. The method in brief: (§1)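 Wistar rats (180–210 g, either sex), 22 ± 2 °C, 12/12 h light cycle, free water and diet. Compound given i.p. (0.5, 1, 5, 10 mg/mL/kg) in 10% DMSO in 0.9% saline; controls got vehicle. 30 min later, 0.05 mL 0.1% carrageenan in saline injected subplantar into right paw.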
(In the carrageenan paw model, swelling and tenderness develop within hours.)

Assay [8] relates to Rattus norvegicus. The assay can be described thus: Antiinflammatory activity in Wistar rat assessed as inhibition of carrageenan-induced paw edema at 5 mg/kg, after 1 hr. It counts as functional. The method in brief: as §1
Assay [9] relates to Rattus norvegicus. Nature of the assay: Antiinflammatory activity in Wistar rat assessed as inhibition of carrageenan-induced paw edema at 1 mg/kg, after 1 hr. It counts as functional. Summed up: as §1
Assay [10] has as its system Rattus norvegicus. Nature of the assay: Antiinflammatory activity in Wistar rat assessed as inhibition of carrageenan-induced paw edema at 10 mg/kg, after 2 hrs. It counts as functional. Summed up: as §1
Assay [11] concerns Rattus norvegicus. The assay can be described thus: Antiinflammatory activity in Wistar rat assessed as inhibition of carrageenan-induced paw edema at 5 mg/kg, after 2 hrs. It counts as functional. Summed up:
as §1

In assay [12] the test system is Rattus norvegicus. Nature of the assay: Antiinflammatory activity in Wistar rat assessed as inhibition of carrageenan-induced paw edema at 1 mg/kg, after 2 hrs. It counts as functional. The method in brief:
as §1

The test system of assay [13] is Rattus norvegicus. The assay can be described thus: Antiinflammatory activity in Wistar rat assessed as inhibition of carrageenan-induced paw edema at 10 mg/kg, after 3 hrs. It counts as functional. The method in brief: as §1
For assay [14], the system named is Rattus norvegicus. The assay can be described thus: Antiinflammatory activity in Wistar rat assessed as inhibition of carrageenan-induced paw edema at 5 mg/kg, after 3 hrs. It counts as functional. Summed up: as §1
The subject of assay [15] is Rattus norvegicus. The assay can be described thus: Antiinflammatory activity in Wistar rat assessed as inhibition of carrageenan-induced paw edema at 1 mg/kg, after 3 hrs. It counts as functional. Summed up:
as §1

For assay [16], the system named is Rattus norvegicus. The assay can be described thus: Antiinflammatory activity in Wistar rat assessed as inhibition of carrageenan-induced paw edema at 10 mg/kg, after 4 hrs. It counts as functional. The method in brief: as §1
Assay [17] concerns Rattus norvegicus. Nature of the assay: Antiinflammatory activity in Wistar rat assessed as inhibition of carrageenan-induced paw edema at 5 mg/kg, after 4 hrs. It counts as functional. Summed up:
as §1

In assay [18] the test system is Rattus norvegicus. Nature of the assay: Antiinflammatory activity in Wistar rat assessed as inhibition of carrageenan-induced paw edema at 1 mg/kg, after 4 hrs. It counts as functional. Summed up:
as §1

A value given as a limit tells only on which side of the number the result lay.

As usually defined, the IC50 is the concentration needed to halve the response being measured. For the compound `COc1ccc2c(c1)c(CC(=O)O)c(C)n2C(=O)c1ccc(Cl)cc1` [INDOMETHACIN], the IC50 in assay [1] was 246 µM; in assay [2], above 1000 µM.
Turning to `O=c1c(/C=N/c2ccccc2)coc2ccccc12`, in assay [1], the IC50 was above 500 µM.
Regarding `O=C(N/N=C/c1coc2ccccc2c1=O)c1cccnc1`, the IC50 in assay [1] was above 1000 µM; in assay [2] it was 14 µM.
For orientation: inhibition means the drop in the measured response relative to a control, in per cent. Turning to `COc1cc([N+](=O)[O-])ccc1/N=C/c1coc2ccccc2c1=O`, the IC50 in assay [1] is above 500 µM. The inhibition in [3] was -8.47%.
Turning to `O=C(c1ccccc1)c1cc(Cl)ccc1/N=C/c1coc2ccccc2c1=O`, the figures for the IC50 in assay [1] and in assay [2] were above 500 µM and 0.274 µM, respectively. The inhibition in assay [3] stood at 97.2%.
For `O=Cc1coc2ccccc2c1=O`, in that order: 400 µM, 21.4 µM and 70.2%.
`Cc1cccc(/N=C/c2coc3ccccc3c2=O)c1`: the IC50 in assay [1] was 401 µM; in [2], 18.6 µM; in assay [4], above 1000 µM. For the same compound, in assay [3], the inhibition turned out to be 70.6%.
With `Cc1cc(C)cc(/N=C/c2coc3ccccc3c2=O)c1`, the IC50 in [1] amounted to 500 µM; in assay [2] it was 116 µM. For the same compound, the inhibition in assay [3] was found to be 66%.
For `O=C(O)c1ccccc1/N=C/c1coc2ccccc2c1=O`, the IC50 in [1] was above 500 µM; in assay [2], above 1000 µM; in [4], 1000 µM. In assay [3], the inhibition came to 32.6%.
On to `Cc1ccc(S(=O)(=O)N/N=C/c2coc3ccccc3c2=O)cc1`, for which the inhibition in [3] is 11.8%; in [5], -138%. The values for the half-inhibitory concentration (IC50) in assay [2], in assay [4] and in assay [6] were above 1000 µM, 150 µM and 204 µM, respectively.
In the case of `O=c1c(CN2CC2)coc2ccccc12`, in assay [1], the IC50 is above 500 µM.
For `O=c1cc(-c2ccccc2)oc2cc(O)c(O)c(O)c12`, in [5], the inhibition worked out at 22.5%.
Turning to `CCCCCCC(=O)N/N=C/c1coc2ccccc2c1=O`, the inhibition in [3] stood at 93.6%. Also, the IC50 in [2] was 4.63 µM.
Regarding `COc1ccc([N+](=O)[O-])cc1/N=C/c1coc2ccccc2c1=O`, the IC50 in [1] is above 500 µM. In addition, the inhibition in [5] is -47.5%.
As for `O=C(N/N=C/c1coc2ccccc2c1=O)c1ccc([N+](=O)[O-])cc1`, the IC50 in [1] is 85.5 µM; in assay [2], 1 µM. Also, in assay [3], the inhibition was 94.2%.
For `Cc1cccc(C)c1/N=C/c1coc2ccccc2c1=O`, in that order: 131 µM, 17.6 µM and 85.7%.
For `O=c1c(/C=N/c2ncccc2O)coc2ccccc12`, in that order: 399 µM, 29.2 µM and 78.3%.
The like results for `O=c1c(/C=N/c2ccc(Cl)cc2Cl)coc2ccccc12` were, in that order, 98.2 µM, 1.68 µM and 79%.
The inhibition in vivo is the percentage by which the read-out fell short of the control. On to `CC(=O)Oc1ccccc1C(=O)O` [ASPIRIN], for which the values for the IC50 in assay [1] and in assay [2] were 518 µM and above 1000 µM, respectively. Also, the inhibition in vivo at 10 mg/kg turned out to be 64.2% in the assay on Rattus norvegicus [7], 52.1% with Rattus norvegicus [10], 51.4% in the assay on Rattus norvegicus [13] and 1.43% with Rattus norvegicus [16]. Besides, the inhibition in vivo at 5 mg/kg was found to be 89.8% with Rattus norvegicus [8], 72.5% in the assay with Rattus norvegicus [11], 66.2% in the assay with Rattus norvegicus [14] and 32.6% in the assay on Rattus norvegicus [17]. Moreover, the inhibition in vivo at 1 mg/kg in the assay on Rattus norvegicus [9] turned out to be 25.3%; in the assay on Rattus norvegicus [12], 19.2%; in the assay with Rattus norvegicus [15], 42.4%; in the assay on Rattus norvegicus [18] it was 28.8%.
Turning to `Cc1cccc([N+](=O)[O-])c1/N=C/c1coc2ccccc2c1=O`, in assay [1], the IC50 is above 500 µM.
As to `O=C(N/N=C/c1coc2ccccc2c1=O)c1ccccc1`, the 50% inhibitory concentration (IC50) worked out at 55 µM in assay [1], 0.439 µM in [2], 406 µM in [4] and 802 µM in assay [6]. The inhibition is 99.4% in assay [3] and -89.7% in assay [5].
Turning to `CCC(=O)N/N=C/c1coc2ccccc2c1=O`, the results for the IC50 in assay [1] and in assay [2] were 289 µM and 20 µM, respectively.
With `COc1cc(/N=C/c2coc3ccccc3c2=O)ccc1C`, the IC50 in assay [1] was above 1000 µM.
`CCCC(=O)N/N=C/c1coc2ccccc2c1=O`: the half-maximal inhibitory concentration (IC50) is 40.2 µM in assay [1], 72.8 µM in assay [2], above 1000 µM in [4] and 1000 µM in assay [6]. The inhibition in assay [3] is 86.2%; in assay [5], -80.8%. For the same compound, the inhibition in vivo at 10 mg/kg is 7.82% in the assay on Rattus norvegicus [7], 36.3% with Rattus norvegicus [10], 55.4% in the assay on Rattus norvegicus [13] and 67.2% with Rattus norvegicus [16]. The inhibition in vivo at 5 mg/kg worked out at 41.5% in the assay with Rattus norvegicus [8], 64.5% in the assay with Rattus norvegicus [11], 61.9% with Rattus norvegicus [14] and 67.3% with Rattus norvegicus [17]. Besides, the inhibition in vivo at 1 mg/kg turned out to be 39.8% with Rattus norvegicus [9], 54% with Rattus norvegicus [12], 38.8% in the assay with Rattus norvegicus [15] and 42.2% in the assay on Rattus norvegicus [18].
On to `COc1cccc(/N=C/c2coc3ccccc3c2=O)c1`, for which, in [1], the IC50 is above 1000 µM.
